Compound activity: PubChem BioAssay, several laboratories
Diaphorase act = diaphorase activation or chemical reduction counter-screen | Diaphorase/resazurin coupled assay, resorufin fluorescence, 16 min; stronger effect = higher value; 1 = vehicle wells, 0 = NADH-free wells | activation factor at 20 µM | hit rate 0.005% among 190,000;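 active means diaphorase activity raised at least twofold by the compound at 20 µM; inactive means activation factor below 2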
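Material: Clostridium kluyveri diaphorase, purified enzyme; Quantity: enzyme 0.07 U/mL final; Medium: HEPES pH 7.4 buffer with MgCl2 and Tween 20; Dosing: single compound dose of 20 µM, 1% DMSO final; Schedule: 16 min reaction at room temperature; Measured by: red resorufin fluorescence at 544/590 nm excitation/emission.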
L major viab = reduces viability of Leishmania major promastigotes; resazurin fluorescence viability; AID 1063; hit rate 9% among 200,000; inhibition, % at 10 µM;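 further: promastigotes grown with compound for 44 hours at 28 °C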
PfG6PD inh = PfG6PD (Plasmodium falciparum) enzyme inhibition. inhibition, % at 20 µM. PfGluPho enzyme, NADPH resazurin-diaphorase fluorescence. hit rate 0.78% among 350,000. AID 504690;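 active means inhibition reaching at least a set limit at 20 µM in the primary screen, cut at about 59% in these data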;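 further: 0% = DMSO wells with substrate and 100% = DMSO wells lacking glucose-6-phosphate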
G6PDH CS = counter-screen for G6PDH assay hits: L. mesenteroides G6PDH inhibition | Purified L. mesenteroides G6PDH, diaphorase/resazurin coupled fluorescence, 45 min | inhibition, % at 5 µM | hit rate 0.12% among 200,000
Diaph inh CS = inhibits diaphorase or chemically oxidizes, flagging diaphorase assay artifacts; diaphorase resazurin-to-resorufin fluorescence, NADH, 16 min; bacterial (C. kluyveri) enzyme, not human; inhibition, % at 20 µM; hit rate 0.69% among 190,000;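 active means primary screen inhibition at 20 µM above a set limit, cut at about 50% in these data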;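 further: plate controls were DMSO with full reaction for no effect and wells lacking NADH for full effect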
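Benchmarks: positive control wells lacking NADH, neutral wells with DMSO only. System: bacterial diaphorase enzyme (C. kluyveri). Input: 0.14 U/mL diaphorase, enzyme working solution. Detection: resorufin fluorescence, excitation 544 nm, emission 590 nm. Times: 16-min room-temperature incubation before reading.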
DTT redox prof = compounds producing H2O2 with reducing agent – biochemical, NIH compound library profiling, artefact control for MLSCN library redox annotation, primary screen. AID 878. DTT-dependent redox cycling H2O2, phenol red/HRP absorbance; 100% = 100 µM peroxide control, 0% = buffer. activation, % at 10 µM. hit rate 0.03% among 200,000;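 active means activation of at least 50% relative to the plate's high and low controls in the primary single-dose screen; inactive means activation below 50%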;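 further: compound incubated with DTT at 0.8 mM final as the reducing agent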
An asterisk follows results filed as active; . = no result given. This excerpt belongs to a sample that is enriched for hits. Unless noted, no stated cut-off is given here; in the data, active means inhibition above about 50%; inactive means the rest.

SMILES | Diaphorase act | L major viab | PfG6PD inh | G6PDH CS | Diaph inh CS | DTT redox prof
Cc1nc(NC2=NCN(CCc3ccccc3)CN2)nc2c(C)cccc12 | . | 96* | . | . | . | 1
CCN1CCN(CCCNC(=O)c2cc3sccc3n2CC)CC1 | 0.9 | 13 | -24 | 16 | 10 | -1
CCOC(=O)c1ccc(Oc2ccc(C(F)(F)F)cn2)cc1 | 1 | -6 | -10 | -3 | 4 | -3
Cc1ccc(C)c(N/N=C2\CCCNC2=O)c1 | 0.8 | 78* | 11 | -5 | 18 | 1
COc1ccc(C2C(C(=O)Nc3ccc4c(c3)OCCO4)c3ccccc3C(=O)N2C)cc1 (stereo not drawn) | 1 | -1 | -12 | 1 | 0 | 0
N#C/C(=C\c1cccnc1)c1ccc([N+](=O)[O-])cc1 | . | . | 4 | . | . | .
Cc1ccsc1/C=C/C1=Cc2c(sc(NC(=O)CSc3n[nH]c(N)n3)c2C#N)C(C)(C)C1 | 0.7 | 100* | 16 | -2 | 32 | 0
CCOc1cc(/C=N\Nc2nc(Nc3ccccc3)nc(N3CCOCC3)n2)ccc1OC(=O)c1ccco1 | 0.8 | 88* | 5 | 8 | 16 | 2
Cc1cccn2c(=O)c(C=NCc3ccco3)c(Nc3ccc(SC(F)F)cc3)nc12 | 0.9 | 91* | -11 | 4 | 5 | 2
CCCCNc1nc(=S)n(-c2ccccc2)c(C)c1C(C)=O | 0.3 | -1 | -21 | 2 | 71* | 0
CC(C)NC(=O)c1cnc(N2CCN(c3ccccn3)CC2)c2ccccc12 | 1 | 3 | -7 | 2 | -2 | -1
O=C(Nc1nc(-c2ccccc2)cs1)C1CCCCN1S(=O)(=O)c1ccccc1 (stereo not drawn) | 0.8 | 93* | 25 | 5 | 22 | 2
COc1ccc(NC2c3ccccc3C(=O)N2Cc2ccc3c(c2)OCO3)cc1 (stereo not drawn) | . | . | -9 | . | . | .
CC(C)(C)c1ccc(Cn2nnc3c(=O)[nH]c(C4CCCN(C(=O)c5cccs5)C4)nc32)cc1 (stereo not drawn) | . | . | -20 | . | . | .
O=S(=O)(NN1CCOCC1)c1ccc(Cl)s1 | 1 | -9 | 0 | -2 | 3 | 1
COc1ccccc1CN(Cc1cc2cc(C)cc(C)c2[nH]c1=O)Cc1nnnn1CC1CCCO1 (stereo not drawn) | 0.7 | 56* | -5 | 9 | 26 | 2
Cc1cccc(OCCn2cnc(Cl)c2Cl)c1 | . | . | 8 | . | . | .
NS(=O)(=O)c1ccc(Nc2ncccc2[N+](=O)[O-])cc1 | 0.9 | 75* | -17 | 4 | 12 | 0
COc1ccc(C)cc1S(=O)(=O)Nc1ccc2c(c1)N(C(C)=O)CCC2 | . | . | 14 | . | . | .
Cc1ccc(NS(=O)(=O)c2cccc(C(=O)O)c2)cc1S(=O)(=O)N1CCOCC1 | 0.9 | 57* | -16 | 2 | 13 | 2
COc1ccc(CNC(=O)CCc2c(C)nc3cc(-c4ccccc4OC)nn3c2C)cc1 | . | . | -17 | . | . | .
CCc1ccc(NC(=O)c2cnc(N3CCN(c4ccccn4)CC3)c3ccccc23)cc1 | 0.7 | 82* | -2 | 8 | 31 | -1
Cc1cccc(NC(=O)CSc2nnc(-c3ccco3)c(-c3ccco3)n2)c1 | 0.5 | 68* | 27 | 24 | 49 | 1
CCOc1ccc(CNC(=O)CN2C(=O)CSc3ccc(S(=O)(=O)N4CCOCC4)cc32)cc1 | . | . | -4 | . | . | .
CCc1nnc(NC(=O)CSc2nnc(-c3ccccc3O)n2-c2ccc(C)cc2C)s1 | 0.7 | 99* | -46 | 10 | 31 | 3
Cc1ccc(NC(=O)CN2C(=O)S/C(=C/c3ccc(-c4cc(C(=O)O)ccc4C)o3)C2=O)cc1C | 0.3 | -12 | 2 | 9 | 71* | 1
CSCCC(NC(=O)c1ccccc1Cl)C(=O)N1CCN(c2ccccn2)CC1 (stereo not drawn) | . | . | 6 | . | . | .
CNS(=O)(=O)c1cc(-c2nnc(Nc3ccc(NC(C)=O)cc3)c3ccccc23)ccc1C | . | . | 20 | . | . | .
CCCOc1ccc(Cl)cc1CN1CCOCC1 | 0.8 | 12 | -12 | -4 | 22 | 0
Cc1ccc2c(c1)[C@@H]1CN(C)CC[C@@H]1N2S(=O)(=O)c1ccc(F)cc1 | 0.9 | 88* | 2 | 6 | 11 | 0
